# From PubChem BioAssay AID2247 (Johns Hopkins Ion Channel Center, 2010)
# The campaign covered roughly 300,000 compounds. About 1,200 (0.4%) were called active.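 The calls were made as follows: active = B-score over 3 SD under the library average, no early fluorescence shift, positive overall ratio signal; inactive = the rest.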 This excerpt belongs to a sample that is enriched for actives.
# Target: Short transient receptor potential channel 4 (Mus musculus) (UniProt Q9QUQ5)
# Experiment: blockers of DAMGO-evoked TRPC4 calcium flux – Fluo4 calcium, HEK293 TRPC4beta/mu-opioid cells, primary screen (AID 2247)
# Settings: at 10 µM; hits give low values
# Method in brief: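 Test system – stable TRPC4beta/mu-opioid receptor HEK293 cells · Probe or stimulus – DAMGO, a submaximal dose followed by a maximal one · Dosing – one concentration per compound · Signal – Fluo4 calcium fluorescence by kinetic imaging, 5 s 1 Hz baseline · Evaluation – per-well B score of integrated baseline-normalized Fluo4 ratio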
# Chain of Short transient receptor potential channel 4 (Mus musculus) (Q9QUQ5 whole entry, looked up): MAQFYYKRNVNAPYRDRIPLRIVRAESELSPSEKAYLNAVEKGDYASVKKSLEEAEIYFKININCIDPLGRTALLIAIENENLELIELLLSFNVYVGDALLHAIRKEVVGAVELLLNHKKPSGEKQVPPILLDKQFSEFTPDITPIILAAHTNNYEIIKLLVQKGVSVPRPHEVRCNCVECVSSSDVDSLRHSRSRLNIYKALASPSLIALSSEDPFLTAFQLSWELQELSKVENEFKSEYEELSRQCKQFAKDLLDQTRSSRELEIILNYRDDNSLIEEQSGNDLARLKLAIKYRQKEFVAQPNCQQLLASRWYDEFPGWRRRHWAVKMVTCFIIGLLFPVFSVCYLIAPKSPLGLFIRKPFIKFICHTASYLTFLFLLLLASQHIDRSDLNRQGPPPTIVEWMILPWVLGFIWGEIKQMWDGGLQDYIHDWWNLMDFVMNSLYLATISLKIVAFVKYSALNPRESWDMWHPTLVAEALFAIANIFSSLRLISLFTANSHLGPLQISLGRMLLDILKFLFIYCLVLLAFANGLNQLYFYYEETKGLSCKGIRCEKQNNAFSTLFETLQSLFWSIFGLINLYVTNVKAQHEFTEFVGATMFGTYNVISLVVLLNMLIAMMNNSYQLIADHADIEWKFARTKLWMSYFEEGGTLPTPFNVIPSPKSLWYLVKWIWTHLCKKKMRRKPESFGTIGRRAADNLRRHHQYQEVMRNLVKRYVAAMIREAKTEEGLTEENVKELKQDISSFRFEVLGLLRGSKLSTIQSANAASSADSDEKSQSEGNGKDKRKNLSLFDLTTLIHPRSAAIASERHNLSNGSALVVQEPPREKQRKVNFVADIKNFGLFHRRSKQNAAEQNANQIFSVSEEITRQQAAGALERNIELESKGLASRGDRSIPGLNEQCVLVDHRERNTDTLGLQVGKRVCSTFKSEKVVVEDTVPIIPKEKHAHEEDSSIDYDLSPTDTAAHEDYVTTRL
row,Compound,B-score
1,COc1ccc(-n2cc(CN(C)Cc3n[nH]c(=O)[nH]3)c(-c3cccc(F)c3)n2)cc1,inactive
2,COC(=O)c1sccc1NC(=O)CCC1CCCC1,inactive
3,CCOc1ccc2nc(N3CCCN(C(=O)Nc4ccccc4C)CC3)c(C#N)cc2c1,inactive
4,CC1C(=O)N2CCCc3cc(S(=O)(=O)NCc4ccc(F)cc4)cc1c32 (configuration not stated),inactive
5,Cc1ccc(C(=O)Nc2nnc(C3=COCCO3)o2)cc1C,-6 (active)
6,CCOc1ccc(Cn2c(SCCCCC#N)nc3c2c(=O)n(C)c(=O)n3C)cc1OCC,-5 (active)
7,CN(C)CCN(C(=O)CN1C(=O)c2ccccc2C1=O)c1nc2cc3c(cc2s1)OCCO3,inactive
8,Cc1ccc(O)c(CNc2nc3ccccc3n2C)c1,inactive
9,Cc1ccc(CN2CCC(n3nccc3NC(=O)CCCc3ccccc3)CC2)o1,inactive
10,CCCCCn1c(=O)[nH]c2cc(C(=O)NCCCN3CCCCC3C)ccc2c1=O (configuration not stated),inactive
11,Fc1ccccc1COc1ccccc1CNCc1ccncc1,-7 (active)
12,NS(=O)(=O)c1ccc(NC(=S)Nc2ccc(Br)c(Cl)c2)cc1,inactive
13,O=S(=O)(O)Oc1c[nH]c2ccccc12,inactive
14,Cc1noc(C)c1COc1ccccc1C(=O)N(C)CC(=O)Nc1cccc(F)c1,inactive
15,CN1CCNC(=O)C1CC(=O)N1CC=C(c2ccc(F)cc2)CC1 (configuration not stated),inactive
16,CN(Cc1ccccc1F)C(=O)C(Cc1ccccc1)NC(=O)c1ccccc1 (configuration not stated),inactive
17,O=C(CSc1nc2ccccc2c(=O)n1CCCO)N1CCc2ccccc21,-7 (active)
18,CCN(CC)C(=O)Cn1cc(S(=O)(=O)CC(=O)NCc2ccc3c(c2)OCO3)c2ccccc21,inactive
19,CC1CC(C)CN(CCCNC(=O)c2csc3c2CCCCC3)C1 (configuration not stated),inactive
20,Cn1c(SCC(=O)N2CCCc3ccccc32)nc2ccccc2c1=O,inactive
21,COc1ccc(NC(=O)CCCC2CCCCC2)c(OC)c1,inactive
22,COc1cccc(CNc2nc(C(F)(F)F)nc3ccccc23)c1,inactive

row,Compound,B-score
1,CC(C)c1ccc(S(=O)(=O)N2CCC3(CC2)OCCO3)cc1,inactive
2,CC(C)n1c(COc2ccccc2)nc2ccccc21,inactive
3,CSCC[C@H](NC(=O)NCc1cccs1)C(=O)O,inactive
4,CCCCN(Cc1ccccc1)C(=O)C1CCN(Cc2sccc2C)CC1,-6 (active)
5,Fc1ccccc1COc1cccc2cccnc12,inactive
6,CCc1nn(CCCC(=O)Nc2ccc(C)c(C)c2)c(=O)c2cc3occc3n12,inactive
7,CCCCc1nc(SCC(=O)Nc2nnc(C(C)C)s2)n[nH]1,inactive
8,CC(C)Cc1nc(N2CCOCC2)c(C#N)c2c1CCC2,-6 (active)
9,CCCSc1nc2c(c(=O)n(C)c(=O)n2C)n1Cc1ccc(C)cc1,inactive
10,Cc1onc(-c2c(Cl)cccc2Cl)c1C(=O)NNC(=O)c1c(-c2c(Cl)cccc2Cl)noc1C,inactive
11,CCc1ccc(NC(=O)CN2CCC(C(=O)c3ccc(OC)cc3)CC2)cc1,inactive
12,CC(=O)Nc1ccc(NC(=O)COc2ccccc2C(=O)Nc2cccc(Cl)c2Cl)cc1,inactive
13,CSCCNCc1cn(-c2ccc(F)cc2F)nc1-c1ccccc1C,-7 (active)
14,NC(=O)c1cc2ccccc2o/c1=N/NC(=O)c1cccc(F)c1,inactive
15,O=C(c1cccc(C(=O)N2CCN(c3ccc(F)cc3)CC2)c1)N1CCN(c2ccc(F)cc2)CC1,-8 (active)
16,CCOC(=O)c1cc(C)nc(S(C)(=O)=O)c1C#N,inactive
17,c1ccc(COc2ccccc2CNCc2cccnc2)cc1,inactive
18,CCN1CCN(CC(=O)Nc2sc3c(c2C#N)CCC3)CC1,inactive
19,COc1ccc(CN2CCCC(C(=O)c3ccc(Cl)cc3)C2)cc1Cn1cncn1 (configuration not stated),-7 (active)
20,COc1ncnc2sc3c(c12)CCCC3,-6 (active)
21,CC(C)Cc1nc(Cl)c(C#N)c2c1CCC2,inactive
22,O=C(COC(=O)c1ccc([N+](=O)[O-])cc1Cl)NC(=O)c1ccccc1,inactive

row,Compound,B-score
1,Cc1c(CN2CCC(n3nccc3NC(=O)CCc3ccccc3)CC2)cnn1C,-7 (active)
2,Cc1ccc2nc(C)cc(N/N=C/c3ccc(F)cc3)c2c1,inactive
3,COc1ccnc2c1c(=O)n(Cc1cccc(F)c1)c(=O)n2C,inactive
4,FC(F)Oc1ccccc1NC(=S)Nc1cccc(Cl)c1Cl,-7 (active)
5,CCCCC(c1nnnn1CS(=O)(=O)c1ccc(C)cc1)N1CCC(C(N)=O)CC1 (configuration not stated),inactive
6,COc1cc(NS(=O)(=O)c2ccc3ccccc3c2)c2ncccc2c1,-6 (active)
7,N#C/C(=C/c1ccc(Cl)cc1)NC(=O)c1ccccc1,inactive
8,COc1cc2ccccc2cc1C(=O)N1CCOCC1,inactive
9,O=C(/C=C/NNC(=O)c1cccc(Br)c1)c1ccccc1,inactive
10,Cc1ccccc1OCC(=O)NNC(=O)c1ccc(-n2cncn2)c([N+](=O)[O-])c1,inactive
11,c1ccc(Nc2n[nH]nc2-c2ccccc2)cc1,-6 (active)
12,Cc1ccc(CNC(=O)C(=O)c2cn(CC(=O)N3CCCC3)c3ccccc23)cc1,inactive
13,Cc1ccnc(N2CCN(C(=O)CSc3nc4ccccc4nc3N3CCCCC3)CC2)c1,inactive
14,CC(c1ccccn1)N(C)C(=O)c1ccc2nc(Cc3cccc(Cl)c3)oc2c1 (configuration not stated),inactive
15,CC(NCc1ccccc1OC1CCCC1)c1ccccc1 (configuration not stated),-6 (active)
16,NC(=O)c1c(NC(=O)CSc2nc(N)cc(=O)[nH]2)sc2c1CCCC2,inactive
17,COc1ccccc1CN1CCN(C(c2ccccc2)c2ccccc2)CC1,inactive
18,Cc1ccc(O)c(CNc2nc3ccccc3[nH]2)c1,-7 (active)
19,O=C(CN1CCN(c2ccccc2F)CC1)c1ccc2c(c1)OCO2,inactive
20,COc1ccc(-n2ncc3c(N4CCc5ccccc54)ncnc32)cc1,-7 (active)
21,Cc1cccc2cc(CN(Cc3ccc4c(c3)OCO4)Cc3nnnn3C3CCCC3)c(=O)[nH]c12,inactive
22,CSc1ccc(/C=N/NC(=O)c2cccc(Cl)c2)cc1,inactive

row,Compound,B-score
1,CC(C)Sc1ncnc2c1cnn2-c1ccccc1,inactive
2,Cc1cc(C)c(S(=O)(=O)NCC(c2ccc3c(c2)OCO3)N2CCOCC2)c(C)c1 (configuration not stated),inactive
3,O=C(OCC(=O)N1CCCC1=O)c1cc(S(=O)(=O)N2CCOCC2)ccc1Cl,inactive
4,N#Cc1c(NC(=O)C2CC(Cl)=CCC2C(=O)O)sc2c1CCCCC2 (configuration not stated),-6 (active)
5,Clc1ccc(COn2c(-c3ccc(Cl)cc3Cl)nc3ncccc32)cc1,-9 (active)
6,Cc1ccc(-c2cc(=O)[nH]c(NCc3ccccc3)n2)cc1,inactive
7,COc1ccc(/C(C)=N/N2CCOCC2)c(O)c1,inactive
8,Cc1cc(C)c2cc(CN(Cc3nnnn3Cc3ccc(F)cc3)C3CCCC3)c(=O)[nH]c2c1,inactive
9,COc1ccc(CCN2C(=O)C(C)=C(C)C2=O)cc1OC,inactive
10,O=C(c1cc(C(=O)N2CCN(c3ccc(F)cc3)CC2)cc([N+](=O)[O-])c1)N1CCN(c2ccc(F)cc2)CC1,inactive
11,COc1ccc(C(=O)N/N=c2\oc3ccccc3cc2C(N)=O)cc1,inactive
12,Cc1nn(-c2ccccc2)c(=O)c2noc(C)c12,inactive
13,COc1cc(CNC2CCCC2)c(Br)cc1OCc1ccccc1,-6 (active)
14,Cc1nn(-c2ccccc2)c2[nH]c(C(F)(F)F)cc(=O)c12,-7 (active)
15,Cc1cccc(-c2ncc(CN3CCC(CO)(CCCc4ccccc4)CC3)cn2)c1,inactive
16,COc1ccc(CN(C)Cc2nc3cc(OC)c(OC)cc3c(=O)[nH]2)c(OC)c1,inactive
17,COc1ccc(CCN2C(=O)C3CC=C(C)CC3C2=O)cc1OC (configuration not stated),inactive
18,CN(CC(=O)N1CCN(c2ccccc2)CC1)S(=O)(=O)c1cccs1,inactive
19,C=C(C)COc1ccc(-c2n[nH]c(C)c2-c2ccccc2)c(O)c1,inactive
20,C=C(C)COc1ccc(-c2n[nH]c(C)c2-c2ccccc2OC)c(O)c1,inactive
21,COc1ccc(CNC(=O)[C@@H]2CC=C[C@@H]3CCN(C4CC4)C(=O)[C@@H]32)cc1,inactive
22,COc1ccc(Cc2nc3ccc(C(=O)NCC4CCOCC4)cc3o2)cc1OC,inactive

row,Compound,B-score
1,Oc1ccc(-c2nnc(Nc3ccccc3)c3ccccc23)cc1,inactive
2,CCCn1nc(NS(=O)(=O)c2ccc(F)cc2)c2cc3ccccc3nc21,inactive
3,COc1ccc(-n2ncc3c(SCC(=O)NNC(C)=O)ncnc32)cc1,inactive
4,COc1ccc(/C=N/Nc2ncnc3sc4c(c23)CCCC4)cc1O,inactive
5,Oc1ccc(/C=N/Nc2nc(-c3ccccc3F)nc3ccccc23)c(O)c1,inactive
6,Cc1ccc(-c2csc(NCCc3nc4cc(Cl)c(Cl)cc4n3CCOCCO)n2)cc1,inactive
7,Nc1ccc(OCC(O)C[n+]2ccc(CCS(=O)(=O)[O-])cc2)cc1 (configuration not stated),inactive
8,COc1cc(CN2CCC(C(N)=O)CC2)ccc1OCc1ccccc1,inactive
9,CCCc1c(C(=O)N/N=C(\C)CCc2ccc(OC)cc2)nnn1-c1nonc1N,inactive
10,Cc1ccc(S(=O)(=O)N(CC(O)CN2CCCCC2)c2cccc([N+](=O)[O-])c2)cc1 (configuration not stated),inactive
11,CCn1c(COc2cccc(OC)c2)nnc1SCC(=O)N1CCOCC1,inactive
12,CC(C)(C)c1cc2cccnc2n1Cc1ccccc1,-7 (active)
13,Cc1ccc(-c2nn(-c3cccc(F)c3)cc2CNCCc2ccncc2)o1,inactive
14,CCn1cc(CN2CCC(n3nccc3NC(=O)CCCc3ccccc3)CC2)c(C)n1,inactive
15,CC(C)(C)NCc1cc(Br)ccc1OC1CCCC1,inactive
16,Cc1ccc(NS(=O)(=O)c2ccc(C)c(NC(=O)COc3ccc4ccccc4c3)c2)c(C)c1,inactive
17,Cc1cccc(Cn2c(SCCO)nc3c2c(=O)n(C)c(=O)n3C)c1,inactive
18,COCCn1c(SC(C)C(=O)NC2CC2)nnc1-c1cccc(C)c1 (configuration not stated),inactive
19,COc1cc(-c2nnc(NC(=O)C3=COCCO3)o2)cc(OC)c1OC,inactive
